Measurements as given in the EternaBench riboswitch data.

Tested on: MS2 coat protein
Test: apparent Kd, MS2 coat protein; higher = weaker binding; RNA-MaP array; FMN 200 µM where present
How it was run: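 Stalled E. coli RNA polymerase transcribed each design on Illumina sequencing-chip clusters. The clusters were titrated with SNAP-549-labelled MS2 coat protein, starting at 0.7 or 1.5 nM and doubling up to 3 µM, first without ligand and then with constant ligand, in 100 mM Tris-HCl pH 7.5, 80 mM KCl, 4 mM MgCl2, BSA, DTT, yeast tRNA and Tween-20. Green signal was normalised to red-channel RNA signal and to the control-cluster median Fmax. The apparent Kd is the median of filtered binding-curve fits made for each cluster.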

[1] = designed as: OFF switch for flavin mononucleotide, no ligand
[2] = ligand present: flavin mononucleotide, designed as: OFF switch for flavin mononucleotide
[3] = designed as: ON switch for flavin mononucleotide, no ligand
[4] = ligand present: flavin mononucleotide, designed as: ON switch for flavin mononucleotide

GUUUUUUUUCAUGUACAUGAGGAACAUGAGGAUCACCCAUGUAGAAGGAAUUUUUUUAAGUUUAGUUAGGAUAUACAUAUAUUG
apparent Kd [1]: 54.2 nM | apparent Kd [2]: 33.9 nM

CCUUAGUCAGGAUAUACAUGAGGAUCACCCAUGUAAAAUUUUAAUUUAAUUUUAAGGUGUAGAAGGGACCACCC
apparent Kd [1]: 26.3 nM | apparent Kd [2]: 22.6 nM

AGGGUAGUAGGAUAUACAUGAGGAUCACCCAUGUUUCCUUUACGUGACUGGUCCUAGUGUAGAAGGGCUAGCAC
apparent Kd [1]: 15.8 nM | apparent Kd [2]: 14.8 nM

AGGAAGUGAGGAUAUGCAGUGGCCUGUAGACGCAAGCACUUGUAGAAGGCACAUGAGGAUCACCCAUGUUUAAA
apparent Kd [1]: 35.8 nM | apparent Kd [2]: 34.2 nM

AUAAUGUGAGGAUAUCAGUAGUAUUGCUUCGGCAAUACUACUGAGAAGGCACAUGAGGAUCACCCAUGUGAUCA
apparent Kd [1]: 1380 nM | apparent Kd [2]: 32.8 nM

CCUCCACAUGAGGAUCACCCAUGUCAGGAUAUCGCGCGCGCGUUUUCGGUCUUUCGCGCGAGAAGGGACGACUG
apparent Kd [1]: 34.4 nM | apparent Kd [2]: 54.5 nM

AGUUACAUGAGGAUCACCCAUGUGUAUAGGGCAACCUAUAGACAGGAUAUCCGGCAUGCGGCCUAGGAGAAGGGUCAAAGAAGA
apparent Kd [3]: 91.5 nM | apparent Kd [4]: 429 nM

AUAAUUUAAGUGAGGAUAUACCUAUGGAAACAUAGGUAGAAGGCACAUGAGGAUCACCCAUGUUUUUACACAAA
apparent Kd [1]: 17.8 nM | apparent Kd [2]: 37.9 nM

AACGCGGAAAUCGCAAUACAUGAGGAUCACCCAUGUAGAUCGCAGGAUAUGGUCUAGUCAGUGGUCCAGAAGGGUGAUCAGAAC
apparent Kd [3]: 125 nM | apparent Kd [4]: 74.5 nM

CGACGUUGAGAGAAGGAGUAAAAUACAUGAGGAUCACCCAUGUCAGGUGCUAGGAUAUCUUCGCGUGGCAGGGUCGGCCCGUGU
apparent Kd [3]: 66 nM | apparent Kd [4]: 14.3 nM

GUUUUGGUAGGAUAUACAUGAGGAUCACCCAUGUCCCACCCGUUACCUAUGACCAUAUGUAGAAGGACCAUUUG
apparent Kd [1]: 22.2 nM | apparent Kd [2]: 28.2 nM

GUACAGUAGUGAGGAUAUACGAGAUCGAUAGAUCGGCGAUCCAUUAAUACAUGAGGAUCACCCAUGUAGAAGGCACUUCUGUAC
apparent Kd [1]: 5.84 nM | apparent Kd [2]: 82.5 nM

UCUGCCGCCGUGAGGAUAUGCCCAAAAAAACGCGGGCAGAAGGCACAUGAGGAUCACCCAUGUCCCGCGGUUUU
apparent Kd [1]: 19.5 nM | apparent Kd [2]: 34.1 nM

GGAUGACAAAGUCAUCCUUAACGAACAUGAGGAUCACCCAUGUAGGAUAUGCUACUGAAACAGUAGCAGAAGGACAUGUGUCUU
apparent Kd [1]: 29.7 nM | apparent Kd [2]: 130 nM

UUCAUCAAUGAAGGAUAUCUAUGUCCAACAUGAGGAUCACCCAUGUUGAGGAUCACCUAUGUAUAGGAGAAGGUUAAUAUAACU
apparent Kd [3]: 7.32 nM | apparent Kd [4]: 6.28 nM

AAGUCAGCAGGAUAUGCGAUGUUGGGCUAGAUAGCGUGACCACAUGAGGAUCACCCAUGUAGAAGGGCUGGCUA
apparent Kd [1]: 37.4 nM | apparent Kd [2]: 43.7 nM

CCUUUGUCAGGAUAUCAGAACACGCCCGUAGGGAGUGCAAAUGAGAAGGGACAUGAGGAUCACCCAUGUACAGA
apparent Kd [1]: 33.2 nM | apparent Kd [2]: 114 nM

UUGGACCUAGGAUAUACAUGAGGAUCACCCAUGUUGGCGCACGCCCACCUGGACCCGAGUAGAAGGAGGAAAAU
apparent Kd [1]: 26.1 nM | apparent Kd [2]: 78.4 nM

UUAUCUUGUCAAGGAUAUGUUGUAUUGAUCUGAAAACAUGAGGAUCACCCAUGUAUACGGUGGGAACAGAAGGUGAAUGUAGAA
apparent Kd [2]: 721 nM

GGAGGACAUGAGGAUCACCCAUGUGGAUGGGCGCUAGGAUAUGCGAGAGGAGGGAGUGGAGCAGAAGGAGUGGGUU
apparent Kd [3]: 65.6 nM | apparent Kd [4]: 57.5 nM

AUCUGACAUGAGGAUCACCCAUGUAUUCGAGCAUGAGGAUAUAUGACUCGUCAUCGGCGGAUAGAAGGCAUGGUUG
apparent Kd [3]: 97.5 nM | apparent Kd [4]: 189 nM

GGAUCAGAUGAGGAUAUUCGUUGUAUAACAACAGGAGAAGGCAUCACAUGAGGAUCACCCAUGUUCUACCUUCC
apparent Kd [1]: 14.1 nM | apparent Kd [2]: 15.8 nM

UAGUGCGUUAGAGGAUAUUCAAGGUGAAAAAAAAAUACAUGAGGAUCACCCAUGUAAAAACAUGAGGAGAAGGCUGAUGUGCUA
apparent Kd [3]: 38.6 nM | apparent Kd [4]: 27.6 nM

UAUAUAUAGUAAGGAUAUGUAUUAAUUUUAGAAACAGAAGGUACUGACAUGAGGAUCACCCAUGUUUUAGUGUGGGCAUGUAGA
apparent Kd [1]: 98.3 nM | apparent Kd [2]: 147 nM

AAGAAACAUGAGGAUCACCCAUGUGUAAAUAUGGGAGGAUAUACAAGGACGUAAGUCAAGGUAGAAGGCCUAAGAA
apparent Kd [3]: 172 nM | apparent Kd [4]: 32.7 nM

GGUGGGUUGCUGCCGGCACAUGAGGAUCACCCAUGUUUUGGGAAGGAUAUGGUACCUUUUUGGUGCCAGAAGGUCCCGUUGGUG
apparent Kd [3]: 733 nM | apparent Kd [4]: 1000 nM

UGUAAGAUGCAGAAGGUGUUAGCUAGAGCUACGACAUGAGGAUCACCCAUGUACUAGAAACAGUACAAGGAUAUGCAUCUUACA
apparent Kd [3]: 18.3 nM | apparent Kd [4]: 6.12 nM

GUACCUUAUGAGAAGGCGAUCAUGAAACAUGAUCGAGGAUAUCAUGUAAACAUGAGGAUCACCCAUGUAUGGGUAUUAUGGUAA
apparent Kd [3]: 31.8 nM | apparent Kd [4]: 10.2 nM

UAAAUGUGAGGAUAUUCGUAGUACUCGGAGACGAGUAUUACGGAGAAGGCACAUGAGGAUCACCCAUGUUCCUU
apparent Kd [1]: 21.3 nM | apparent Kd [2]: 188 nM

UAAUAAUUAUGAGGAUAUAUACAACAUGAGGAUCACCCAUGUACCCAUGUAGUAGAAGGCAUAUUUUUAUUUAAUAAUAUAACU
apparent Kd [3]: 60.4 nM | apparent Kd [4]: 27.6 nM

CUCCGUGGCGAGAAGGGCGGGAUUUUAGGUUCUGUAGGAUAUCGAAACAUGAGGAUCACCCAUGUAUUGAUCGGGUGCAGUGUG
apparent Kd [1]: 22 nM | apparent Kd [2]: 23.2 nM

GCGUAUUUAAGAUUUAUAAAACAGUCAGAAGGUGAUAAGACGACAUGAGGAUCACCCAUGUAAUUCAAGGAUAUGAAAAUGCGC
apparent Kd [3]: 48.6 nM | apparent Kd [4]: 22.1 nM

AGGAUUAAAGGGAAUAACAUGAGGAUCACCCAUGUAUGGGAGAGAAGGCAUAUCGGAGGACGAUAUGAGGAUAUUUAAAAUUUA
apparent Kd [3]: 121 nM | apparent Kd [4]: 38.3 nM

UGAACUAUGUAGAAGGCCCUCAUGAAAAUGAAGGGAGGAUAUACAUGAGGAUCACCCAUGUGAAGAGCAAGAGGGUUUAACAGA
apparent Kd [1]: 149 nM | apparent Kd [2]: 172 nM

UCUAUAAGAAAAUAGACGAAGUGGCCAGAAGGUGAAUGCCACAUGAGGAUCACCCAUGUUUCGAUCAAGGAUAUGGUUUCUCAC
apparent Kd [3]: 383 nM | apparent Kd [4]: 99.1 nM

AGUCAGAGCAGAGGAUAUAUACAUGAGGAUCACCCAUGUGACUGACUACGCUAGAAAUAGCGUGUAUAGAAGGCUGCUCUGACA
apparent Kd [1]: 40.2 nM | apparent Kd [2]: 96.4 nM

GUAGCAUACCGAGGAUAUUCAUACCGGAAACGGACAUGAGGAUCACCCAUGUGGCGAAAGCCUUGGGAGAAGGCGGUAUGCUAC
apparent Kd [3]: 638 nM | apparent Kd [4]: 22.8 nM

AUGAAGUCAGGAUAUGCCACGUAAAGCCAUGGCUUUGGAGUGUAGAAGGGACAUGAGGAUCACCCAUGUUGUCC
apparent Kd [1]: 30.9 nM | apparent Kd [2]: 32.2 nM

CGCAAGUCAGGAUAUUCGACUGGUCCAUCUGUGGAUCAGUAGGAGAAGGGACAUGAGGAUCACCCAUGUUUGUU
apparent Kd [1]: 30.7 nM | apparent Kd [2]: 46.9 nM

CGUCCUUAGUGAGGAUAUCAGAAACUACGGAAAUGAGAAGGCACAUGAGGAUCACCCAUGUAAAUAACGGCCGGUCUUGGCAGC
apparent Kd [1]: 7.27 nM | apparent Kd [2]: 15.2 nM

UGUCGGAGCAGAGGAUAUUACAUGAGGAUCACCCAUGUAUUAAAUGGAAGCUGGAAACAGCAAUGUAAGAAGGCUGCUCCGACA
apparent Kd [1]: 59.2 nM | apparent Kd [2]: 311 nM

UUGUUAGGGAGAGGAUAUUGACAUGAGGAUCACCCAUGUACUUGGGAGUGUUUACUGAAUUCUCACGAGAAGGCUUACAAAUUU
apparent Kd [1]: 175 nM | apparent Kd [2]: 147 nM

CAGUUUUGAGGAUAUCCAUCCUCCUACAUGAGGAUCACCCAUGUUUCCCUCUGGGUUUUCGGAGAAGGCAGUUAUC
apparent Kd [1]: 341 nM | apparent Kd [2]: 251 nM

UAUAUAUAGUAAGGAUAUGUAAUUAUUUUAUGAACAGAAGGUACUGACAUGAGGAUCACCCAUGUUUUAGUGUGGGCAUGUAGA
apparent Kd [1]: 82.9 nM | apparent Kd [2]: 119 nM

AAGCGAAAGCUAAAAUAUCUAUCAGAGGAUAUUUAUGAUACAUGAGGAUCACCCAUGUGACACUGGGAGAAGGCUGAUAGAUAA
apparent Kd [3]: 19.2 nM | apparent Kd [4]: 7.5 nM

ACAUGAUAUGUAGGAUAUCACAUUAAUUGAUUAAUAAUUGAAUAUAGGAUUUGAGAAGGACAUUUACAUGAGGAUCACCCAUGU
apparent Kd [1]: 17.6 nM | apparent Kd [2]: 13.1 nM

AUUAUAUAGAAAGGAUAUAGAUUAUUAUUUUAACAUGAGGAUCACCCAUGUAGCCUUAUGUAUAACUAGAAGGUUCAUUUAUUA
apparent Kd [1]: 72.8 nM | apparent Kd [2]: 94.4 nM

GGUCGUCAGAUUAACAUGAGGAUCACCCAUGUCUUUUGACAUGAGGAUAUGGAUCCUAAUUGGAUCCAGAAGGCAUGGACGACC
apparent Kd [3]: 1170 nM | apparent Kd [4]: 104 nM

ACAUGAGGAUCACCCAUGUUAAGCGAGGAUAUUUGACUGCACAUGAGGUUCGCCCAUGUCCUGCCGAAGAAGGUGCGAAUAAUU
apparent Kd [3]: 54.2 nM | apparent Kd [4]: 17.6 nM

GUAAAUCAUGUAGGAUAUGCAUGGCGAAGCUACGCAGAAGGACAUGAGGAUCACCCAUGUCUGUCCGUCUGGAUACAGACGGAC
apparent Kd [1]: 24.6 nM | apparent Kd [2]: 195 nM

GGUUUGCGGCAGGAUAUCCAUCCGCGGUGUGGUGGAGAAGGGCUGACAUGAGGAUCACCCAUGUGCGUCCUGUU
apparent Kd [1]: 25.1 nM | apparent Kd [2]: 30.5 nM

UGGUACUAGGGAGGAUAUGGGAAGAUACAUGAGGAUCACCCAUGUUUAAGAAUGCCGAGAGGAAACUAGAAGGCCCUAGUACCU
apparent Kd [3]: 279 nM | apparent Kd [4]: 13.8 nM

UCUCUGCGAGGAUAUACGUUUGCGCGCUUUCGUUUGCGCGUACAUGAGGAUCACCCAUGUAGAAGGCGCGUUUC
apparent Kd [1]: 13.2 nM | apparent Kd [2]: 14.1 nM

AAUAACAGAGGAUAUACUGUUUUAUGUGUUUGUUGUUUUAAACAUGAGGAUCACCCAUGUAGAAGGCUGAAUAA
apparent Kd [1]: 19.3 nM | apparent Kd [2]: 20.3 nM

AAGCGACGAGGAUAUCGGUGGCUGAACAUGAGGAUCACCCAUGUGAACCGAUGGCAGUGUCGAGAAGGUGUUGAGU
apparent Kd [1]: 13.9 nM | apparent Kd [2]: 16.1 nM
